According to ChEMBL document CHEMBL3585287, “1-Benzyl-4-phenyl-1H-1,2,3-triazoles improve the transcriptional functions of estrogen-related receptor γ and promote the browning of white adipose” (Bioorg Med Chem, 2015):
One block for each compound: values may come before it. Activity calls are given as the source filed them. The rule behind the calls is not given here.

Legend:
MEF [1] = assay: Induction of mitochondrial biogenesis in primary mouse embryonic fibroblasts assessed as increase in CPT1 mRNA expression at 0.5 to 5 uM by quantitative real time PCR assay; type: functional, cell-based
Outline: (§1)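 MEFs were grown to confluence and held 2 days, then differentiated from day 0 with 5 μg/mL insulin, 1 μM dexamethasone and 0.5 mM IBMX. From day 8, cells received compound in DMEM/10% FBS for 2 more days. Total RNA was extracted with Trizol and reverse transcribed; SYBR qPCR normalized to GAPDH. Mean ± SEM of three independent experiments.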

[2] = target: T1, Estrogen-related receptor gamma (Mus musculus) (UniProt P62509); assay: Increase in ERRgamma mediated transcriptional activity in primary mouse embryonic fibroblasts assessed as increase in ERRalpha mRNA levels by quantitative real time PCR assay; outline: as §1
T1 sequence (whole entry): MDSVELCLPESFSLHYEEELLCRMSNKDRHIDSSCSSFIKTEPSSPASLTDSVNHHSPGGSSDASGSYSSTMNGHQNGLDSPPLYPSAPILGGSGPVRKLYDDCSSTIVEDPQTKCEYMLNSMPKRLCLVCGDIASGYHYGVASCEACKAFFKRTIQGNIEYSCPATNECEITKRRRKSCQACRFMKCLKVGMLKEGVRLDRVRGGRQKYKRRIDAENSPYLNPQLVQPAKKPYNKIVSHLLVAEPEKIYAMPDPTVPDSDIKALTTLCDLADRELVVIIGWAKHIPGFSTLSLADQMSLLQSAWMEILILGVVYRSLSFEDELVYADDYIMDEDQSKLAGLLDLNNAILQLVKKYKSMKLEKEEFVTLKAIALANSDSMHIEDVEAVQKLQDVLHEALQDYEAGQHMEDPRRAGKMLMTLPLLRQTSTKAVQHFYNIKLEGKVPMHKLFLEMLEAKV

[3] = target: T1, Estrogen-related receptor gamma (Mus musculus); assay: Increase in ERRgamma mediated transcriptional activity in primary mouse embryonic fibroblasts assessed as increase in ATP5b protein levels at 0.5 to 5 uM by Western blotting method
Outline: (§2)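 Differentiated MEF adipocytes were treated with compound from day 8 for 2 days. Cells were lysed in RIPA buffer on ice; 40 μg protein was run on 12% SDS-PAGE and blotted to PVDF. Primary antibodies overnight at 4 °C (UCP1 1:1000, SDH 1:4000, MCAD 1:5000, ATP5b 1:1000, β-actin 1:2000), then HRP secondary for 4 h at 4 °C and ECL detection. Three independent experiments.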

[4] = target: T1, Estrogen-related receptor gamma (Mus musculus); assay: Increase in ERRgamma mediated transcriptional activity in primary mouse embryonic fibroblasts assessed as increase in SHP mRNA levels by quantitative real time PCR assay; outline: as §1
MEF [5] = assay: In vitro induction of white adipose browning in primary mouse embryonic fibroblasts assessed as increase in UCP1 protein expression at 0.5 to 5 uM by Western blot method; type: functional, cell-based; outline: as §2
[6] = target: T2, Estrogen-related receptor gamma (Homo sapiens) (UniProt P62508); assay: Binding affinity to ERRgamma (unknown origin) assessed as increase in protein melting temperature by CD spectroscopy
T2 sequence (whole entry): T1 sequence (whole entry)
Outline: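 Purified ERRγ protein was diluted to 0.2 mg/mL in phosphate buffer and incubated overnight with ligand (200 mM DMSO stock). CD ellipticity was read at 200–260 nm in a 1 mm quartz cuvette. Temperature was stepped 1 °C at a time from 30 to 60 °C to obtain Tm.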

MEF [7] = assay: Induction of mitochondrial biogenesis in primary mouse embryonic fibroblasts assessed as increase in SDH mRNA expression at 0.5 to 5 uM by quantitative real time PCR assay; type: functional, cell-based; outline: as §1
MEF [8] = assay: Induction of mitochondrial biogenesis in primary mouse embryonic fibroblasts at 5 uM incubated for 2 days by electron microscopy; type: functional, cell-based
Outline: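 On day 10, MEF-derived white adipocytes were fixed in 2.5% glutaraldehyde for 1 h, post-fixed in 1% osmic acid for 1 h, dehydrated in graded ethanol and embedded in epoxy. Ultrathin sections were stained with uranyl acetate and lead citrate and examined by transmission electron microscopy.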

MEF [9] = assay: In vitro induction of white adipose browning in primary mouse embryonic fibroblasts assessed as increase in UCP1 positive adipocytes by Immunofluorescence staining assay; type: functional, cell-based
Outline: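 MEF-derived adipocytes on coverslips were treated from day 8 for 2 days. They were fixed in 4% formaldehyde, blocked in 5% BSA for 1 h, stained with rabbit anti-UCP1 (1:1000, 4 °C overnight) and then Alexa Fluor 647 secondary (1:200, 1 h), with DAPI nuclei. Imaged by fluorescence microscopy.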

[10] = target: T1, Estrogen-related receptor gamma (Mus musculus); assay: Increase in ERRgamma mediated transcriptional activity in primary mouse embryonic fibroblasts assessed as increase in MCAD protein levels at 0.5 to 5 uM by Western blotting method; outline: as §2
[11] = target: T2, Estrogen-related receptor gamma (Homo sapiens); assay: Activation of GAL4-DBD-ERRgamma ligand binding domain (unknown origin) expressed in HEK293FT cells incubated for 24 hrs by mammalian two-hybrid reporter gene assay; type: cell-based
Outline: (§3)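 293FT cells (DMEM, 10% FBS) were seeded at 10,000 cells/well and transfected 18-24 h later with GAL4-DBD-ERRγ-LBD (0.5 ng), pcDNA-PGC-1α (0.5 ng), pFR reporter (25 ng) and pRLTK renilla (3 ng). After 6 h, compound was added at 2 μM for 24 h. Dual luciferase readout, firefly/renilla ratio taken as RLU. Run in triplicate, ≥3 independent experiments.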

MEF [12] = assay: Induction of mitochondrial biogenesis in primary mouse embryonic fibroblasts assessed as increase in COX2 mRNA expression at 0.5 to 5 uM by quantitative real time PCR assay; type: functional, cell-based; outline: as §1
Adipocyte = assay: In vitro induction of white adipose browning in mouse white adipocytes differentiated from primary preadipocytes cells of subcutaneous adipose tissue assessed as increase in UCP1 mRNA expression at 1 and 5 uM by real-time PCR assay; type: functional, cell-based
Outline: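 Subcutaneous fat preadipocytes were isolated by 0.1% collagenase I digestion (40 min, 37 °C), filtered and cultured. Differentiation used insulin (5 μg/mL), dexamethasone (1 μM) and IBMX (0.5 mM). From day 8, compound was given in DMEM/10% FBS for 2 days. UCP1 mRNA was measured by SYBR qPCR against GAPDH.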

MEF [13] = assay: In vitro induction of white adipose browning in primary mouse embryonic fibroblasts assessed as increase in UCP1 mRNA expression by real-time PCR assay; type: functional, cell-based; outline: as §1
Mus musculus [14] = assay: In vivo induction of white adipose browning in C57BL6 mouse interscapularbrown adipose tissue assessed as increase in UCP1 expression at 20 mg/kg/day, po by immunohistochemistry; type: functional, organism-based; conditions: in the assay text read “subcutaneous white adipose tissue” for “interscapularbrown adipose tissue”
Outline: (§4)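 Male C57BL6 mice (8 weeks) on a high-fat diet (60% energy as fat) were gavaged daily for 4 weeks with 20 mg/kg compound or vehicle (5% alcohol in PBS). Adipose tissues were fixed overnight in 4% formaldehyde, paraffin-sectioned and immunostained for UCP1 (1:1000); UCP1-positive area was quantified. Two independent experiments.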

MEF [15] = assay: Increase ERRgamma mRNA levels in primary mouse embryonic fibroblasts at 0.5 to 5 uM by quantitative real time PCR assay; type: functional, cell-based; outline: as §1
Mus musculus [16] = assay: In vivo induction of white adipose browning in C57BL6 mouse subcutaneous white adipose tissue assessed as increase in UCP1 mRNA expression at 20 mg/kg/day, po by real-time PCR assay; type: functional, organism-based
Outline: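 Male C57BL6 mice (8 weeks) on 60% fat diet received 20 mg/kg compound or vehicle (5% alcohol in PBS) daily by oral gavage for 4 weeks. Subcutaneous white adipose was collected and stored at -80 °C; RNA was analyzed by SYBR qPCR against GAPDH.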

MEF [17] = assay: In vitro induction of white adipose browning in primary mouse embryonic fibroblasts assessed as increase in Prdm16 mRNA expression at 0.5 to 5 uM by real-time PCR assay; type: functional, cell-based; outline: as §1
MEF [18] = assay: Induction of mitochondrial biogenesis in primary mouse embryonic fibroblasts assessed as increase in CS mRNA expression at 0.5 to 5 uM by quantitative real time PCR assay; type: functional, cell-based; outline: as §1
MEF [19] = assay: Induction of mitochondrial biogenesis in primary mouse embryonic fibroblasts assessed as increase in SDH protein expression at 0.5 to 5 uM by Western blot method; type: functional, cell-based; outline: as §2
[20] = target: T1, Estrogen-related receptor gamma (Mus musculus); assay: Increase in ERRgamma mediated transcriptional activity in primary mouse embryonic fibroblasts assessed as increase in MCAD mRNA levels by quantitative real time PCR assay; outline: as §1
[21] = target: T2, Estrogen-related receptor gamma (Homo sapiens); assay: Activation of GAL4-DBD-ERRgamma ligand binding domain (unknown origin) expressed in HEK293FT cells at 2 uM incubated for 24 hrs by mammalian two-hybrid reporter gene assay; type: cell-based; outline: as §3
[22] = target: T1, Estrogen-related receptor gamma (Mus musculus); assay: Increase in ERRgamma mediated transcriptional activity in primary mouse embryonic fibroblasts assessed as increase in ATP5b mRNA levels by quantitative real time PCR assay; outline: as §1
[23] = target: T3, Estrogen-related receptor gamma (Homo sapiens, UniProt P62508); assay: Binding affinity to ERRgamma (unknown origin) at 20 degC by isothermal titration calorimetry
T3 sequence (P62508 whole entry): T1 sequence (whole entry)

MEF [24] = assay: Induction of mitochondrial biogenesis in primary mouse embryonic fibroblasts assessed as increase in PGC-1alpha mRNA expression at 0.5 to 5 uM by quantitative real time PCR assay; type: functional, cell-based; outline: as §1
Mus musculus [25] = assay: In vivo induction of white adipose browning in C57BL6 mouse subcutaneous white adipose tissue assessed as increase in UCP1 positive stained area at 20 mg/kg/day, po by immunohistochemistry; type: functional, organism-based; outline: as §4
[26] = target: T1, Estrogen-related receptor gamma (Mus musculus); assay: Increase in ERRgamma mediated transcriptional activity in primary mouse embryonic fibroblasts assessed as increase in MCAD mRNA levels at 1 uM by quantitative real time PCR assay; outline: as §1
[27] = target: T1, Estrogen-related receptor gamma (Mus musculus); assay: Increase in ERRgamma mediated transcriptional activity in primary mouse embryonic fibroblasts assessed as increase in ATP5b mRNA levels at 1 uM by quantitative real time PCR assay; outline: as §1
[28] = target: T1, Estrogen-related receptor gamma (Mus musculus); assay: Increase in ERRgamma mediated transcriptional activity in primary mouse embryonic fibroblasts assessed as increase in ERRalpha mRNA levels at 1 uM by quantitative real time PCR assay; outline: as §1
[29] = target: T1, Estrogen-related receptor gamma (Mus musculus); assay: Increase in ERRgamma mediated transcriptional activity in primary mouse embryonic fibroblasts assessed as increase in SHP mRNA levels at 1 uM by quantitative real time PCR assay; outline: as §1

Activity [2]: Dose-dependent effect
Activity [3]: Active
Activity [4]: Dose-dependent effect
ΔTm [6]: 0.7 °C
Activity [10]: Active
Activity [11]: Dose-dependent effect
Activity [20]: Dose-dependent effect
fold change (FC) [21]: 4.98
Activity [22]: Dose-dependent effect
Kd [23]: 46 µM
Compound: CC(C)c1ccc(Cn2cc(-c3ccc(O)c(O)c3)nn2)cc1
Activity (MEF [1]): Active
Activity (MEF [5]): Active
Activity (MEF [7]): Active
Activity (MEF [8]): Active
Activity (MEF [9]): Active
Activity (MEF [12]): Active
Activity (Adipocyte): Active
Activity (MEF [13]): Dose-dependent effect
Activity (Mus musculus [14]): Active
Activity (MEF [15]): Active
Activity (Mus musculus [16]): Active
Activity (MEF [17]): Active
Activity (MEF [18]): Active
Activity (MEF [19]): Active
Activity (MEF [24]): Active
Activity (Mus musculus [25]): Active

Activity [26]: inactive
Activity [27]: inactive
fold change (FC) [21]: 1.1
Activity [28]: inactive
Activity [29]: inactive
Compound: CC(C)c1ccc(Cn2cc(-c3ccccc3O)nn2)cc1

fold change (FC) [21]: 3.32
Compound: CC(C)c1cccc(Cn2cc(-c3ccc(O)c(O)c3)nn2)c1

fold change (FC) [21]: 1.43
Compound: Oc1ccc(-c2cn(Cc3ccccc3)nn2)cc1O

fold change (FC) [21]: 2.56
Compound: Oc1ccc(-c2cn(Cc3ccc(-c4ccccc4)cc3)nn2)cc1O

fold change (FC) [21]: 1.69
Compound: CC(C)c1ccc(Cn2cc(-c3ccc(O)cc3)nn2)cc1

fold change (FC) [21]: 2.4
Compound: CC(C)c1ccccc1Cn1cc(-c2ccc(O)c(O)c2)nn1

fold change (FC) [21]: 4.18
Compound: CC(C)(C)c1ccc(Cn2cc(-c3ccc(O)c(O)c3)nn2)cc1

fold change (FC) [21]: 1.85
Compound: CC(C)c1ccc(/C=N/NC(=O)c2ccc(O)cc2)cc1

fold change (FC) [21]: 1.31
Compound: CC(C)c1ccc(Cn2cc(-c3ccccc3)nn2)cc1

fold change (FC) [21]: 2.21
Compound: CC(C)c1ccc(Cn2cc(-c3cccc(O)c3)nn2)cc1

fold change (FC) [21]: 2.9
Compound: Cc1ccc(Cn2cc(-c3ccc(O)c(O)c3)nn2)cc1
